Only some compounds are listed: those with a hit (about 1.3% of all), similar ones and a draw of the others.
Diaphorase inh: diaphorase inhibitors and chemical oxidizers, primary screen, counter-screen for diaphorase-coupled primary assays, biochemical, uHTS, resorufin fluorescence; 190,000 tested, 0.69% active; diaphorase resazurin-to-resorufin fluorescence, NADH, 16 min; bacterial (C. kluyveri) enzyme, not human; inhibition, % at 20 µM;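 active = primary screen inhibition at 20 µM above a set limit, cut at about 50% in these data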;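 also: plate controls were DMSO with full reaction for no effect and wells lacking NADH for full effect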
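Detection: fluorescence of resorufin formed from resazurin, Ex 544/Em 590 nm; test system: Clostridium kluyveri diaphorase enzyme; amount: 0.14 U/mL diaphorase, enzyme working solution; times: 16-min room-temperature incubation before reading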
HKDC1 inhibitor: HKDC1 hexokinase inhibitors, primary screen, biochemical, fluorescence, uHTS; Q2TB90; recombinant HKDC1, G6PDH/diaphorase resazurin coupled fluorescence; inhibition, % at 20 µM; 340,000 tested, 0.16% active;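 active = inhibition above about 35% when tested at 20 µM, limit read from the data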;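 also: plate controls were DMSO wells with enzyme for no effect and DMSO wells lacking enzyme for full effect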
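Assay system: in-house recombinant HK5 (HKDC1) enzyme. Input: HKDC1 at 5 µg/mL. Medium: Tris pH 8.0 buffer with MgCl2, Tween-20, BSA, BME. Dosing: single 20 µM dose. Schedule: 90 min reaction incubation at room temperature, dark. Signal: resazurin-to-resorufin fluorescence via G6PDH and diaphorase coupling, 525/613 nm. Controls: DMSO-enzyme wells negative, buffer-substituted wells positive.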
G6PDH counter: L. mesenteroides G6PDH inhibitors, counter-screen for G6PDH-coupled screening assays, biochemical, Leuconostoc mesenteroides enzyme; inhibition, % at 5 µM; glucose-6-phosphate dehydrogenase [Leuconostoc mesenteroides]; Purified L. mesenteroides G6PDH, diaphorase/resazurin coupled fluorescence, 45 min; 200,000 tested, 0.12% active; AID 1020, 2008; in the data active = inhibition above about 50%
PfGluPho inh: PfG6PD enzyme inhibitors, primary screen, biochemical, fluorescence intensity, uHTS | 350,000 tested, 0.78% active | PfGluPho enzyme, NADPH resazurin-diaphorase fluorescence | inhibition, % at 20 µM;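 active = inhibition reaching at least a set limit at 20 µM in the primary screen, cut at about 59% in these data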;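 also: 0% = DMSO wells with substrate and 100% = DMSO wells lacking glucose-6-phosphate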
PfGluPho conf: PfG6PD inhibitors, hit retest, confirmation, biochemical, fluorescence intensity, single concentration. shares compounds with PfGluPho inh. recombinant PfGluPho, NADPH-diaphorase-resazurin fluorescence. inhibition, % at 20 µM. 2,400 tested, 34% active. AID 504753, 2011;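 active = inhibition of at least 50% at 20 µM in any single replicate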;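 also: 0% = DMSO with substrate and 100% = DMSO lacking glucose-6-phosphate substrate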
Diaphorase 10uM: diaphorase inhibitors and chemical oxidizers, confirmation, counter-screen for P. falciparum G6PD inhibitor project, biochemical, fluorescence intensity, 10 µM NADPH; 820 tested, 39% active; shares compounds with PfGluPho inh; diaphorase-coupled resazurin reduction, NADPH 10 uM; AID 504862, 2011; inhibition, % at 20 µM;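 active = average inhibition reaching 50% or more with the compound at 20 µM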;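 also: resorufin red fluorescence formed as diaphorase reduces resazurin using NADPH; 0% = DMSO with enzyme and 100% = DMSO without enzyme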
Diaphorase 30uM: diaphorase inhibitors and chemical oxidizers, confirmation, counter-screen for P. falciparum G6PD inhibitor project, biochemical, fluorescence intensity, 30 µM NADPH | shares compounds with PfGluPho inh | Diaphorase/resazurin coupled assay, resorufin fluorescence | inhibition, % at 20 µM | 820 tested, 29% active | AID 504863, 2011;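 active = inhibition averaging 50% or more, tested at 20 µM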;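 also: 0% = DMSO with enzyme and 100% = DMSO wells lacking diaphorase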
* = called active by the depositor; . = not tested or not shown.

SMILES | Diaphorase inh | HKDC1 inhibitor | G6PDH counter | PfGluPho inh | PfGluPho conf | others
CN(Cc1ccccc1)C(=O)C1CCN(S(=O)(=O)c2cccc3nonc23)CC1 | . | -5.5 | . | -13.7 | .
CC(Sc1nc(N2CCOCC2)c2c(c1C#N)CC(C)(C)OC2)C(=O)Nc1ccccc1 (configuration not stated) | 3.8 | -4.2 | 4.1 | 59.9* | -10.5
CNc1ccccc(C(=O)/C=C/c2ccccc2OC)c1=O | 29.5 | 10.5 | 22.6 | 51.5 | .
Cc1ccc(Nc2nc(N)c3ccccc3n2)cc1C | . | -1.4 | . | 15.6 | .
CCN1CCN(C(=S)Nc2ccc(Cl)c(Cl)c2)CC1 | 10.9 | -2.2 | 12.3 | 6.4 | .
COc1cc(/C=C2\SC(=S)N(NC(=O)c3cccnc3)C2=O)ccc1O | . | -1.8 | . | -51.8 | .
O=C(NCCO)c1ccc2nc(-c3ccco3)c(-c3ccco3)nc2c1 | 52.2* | 16.6 | 28.8 | 72.1* | 18.5
Cc1ccc2nc(SC(C)C(=O)NC3CCCc4ccccc43)[nH]c2c1 (configuration not stated) | 14.6 | 5.2 | -8.0 | 75.7* | 44.1
CCCCCCCCNCCS(=O)(=O)NCc1ccc(OC)cc1 | . | 2.9 | . | 5.9 | .
Cc1ccc(C)c(C(=O)CCC(=O)Nc2ccc(F)cc2)c1 | . | 2.8 | . | 0.7 | .
CCOC(=O)c1c(NC(=O)CN(C)C)sc(C(=O)N(CC)CC)c1C | 11.3 | -3.7 | 3.7 | 11.1 | .
O=C(COc1ccc([N+](=O)[O-])cc1Cl)NCCN1C(=O)CSC1=O | . | -6.0 | . | -4.8 | .
COc1ccccc1NC(=O)N(C)C[C@H]1OCc2cnnn2CCCC(=O)N([C@@H](C)CO)C[C@H]1C | . | . | . | -9.3 | .
CCOc1ccc(-n2cc(-c3ccc(OC)c(OC)c3)[nH]c2=S)cc1 | 24.4 | 2.7 | 4.1 | 65.6* | 29.6
CCOc1ccc(NC(=O)CSc2nc3ccsc3c(=O)n2CCCCCC(=O)O)cc1 | . | . | . | -16.8 | .
Cc1sc(NC(=O)c2ccccc2)c(C(=O)c2ccccc2)c1C | 19.6 | -18.3 | -14.9 | 63.1* | 36.6
Cc1ccc2nc(-c3ccc4c(c3)NC(=O)CO4)cn2c1 | . | -1.8 | . | 104.0* | 40.6
O=C(NCCCO)c1ccc2nc(-c3ccco3)c(-c3ccco3)nc2c1 | 42.7 | 11.0 | 32.8 | 75.3* | -7.3
Oc1ccc(N2CCN(C(=S)NCCc3ccccc3)CC2)cc1 | 33.1 | 7.2 | 8.3 | 67.2* | 10.6
Cc1cccc(C(=O)Nc2ccc(C(=O)c3ccncc3)cc2)c1 | . | . | . | 64.3* | 9.6
Cc1n[nH]c(=O)c2c(NC(=O)CSc3nnc(-c4ccco4)n3C)oc(C)c12 | . | -5.8 | . | 4.8 | .
COc1ccc(NC(=O)C2CCCN(C(=O)c3ccc(Cl)cc3)C2)cc1S(=O)(=O)N(C)C (configuration not stated) | . | 2.0 | . | 5.1 | .
COc1cc(-c2nnc3n2N=C(c2ccccc2)CS3)cc(OC)c1OC | 19.3 | 13.3 | 2.6 | 97.5* | 60.2* | Diaphorase 10uM=41.9;Diaphorase 30uM=47.8
COc1cccc(/C=N/NC(=O)CCCc2ccc(OC)c(C)c2)c1 | 19.5 | 2.5 | 1.2 | 77.3* | 23.4
OCCCNc1cc(-c2ccccc2)nc2cc(-c3ccc(F)cc3)nn12 | . | -0.9 | . | -0.6 | .
O=c1c2ccc(F)cc2sn1-c1ccccc1 | . | . | . | 127.8* | 105.8* | Diaphorase 10uM=-24.8;Diaphorase 30uM=3.3
Oc1ccc(N2CCN(CC(O)c3ccccc3)CC2)cc1 (configuration not stated) | . | 6.6 | . | 79.5* | 26.3
O=C(CC1SC(=O)NC1=O)Oc1ccc(/C=N/NC(=O)c2ccccc2O)cc1 (configuration not stated) | . | -7.0 | . | 7.8 | .
Cc1c(NC(=O)CC(=O)Nc2c(C)n(C)n(-c3ccccc3)c2=O)c(=O)n(-c2ccccc2)n1C | 9.7 | -6.9 | 10.5 | -0.4 | .
Cc1nc2cc(NC(=O)N3CCN(c4ccccn4)CC3)ccc2o1 | 7.7 | -3.4 | 3.9 | 34.6 | .

Screens (PubChem)
